The text below walks through data of ChEMBL document CHEMBL1149065, “Synthesis and structure-activity relationships of cytotoxic 7-hydroxy sterols” (J Nat Prod, 1994).

SMILES strings stand for the structures.

One assay relates to Saccharomyces cerevisiae. Kind of assay: Antifungal activity against Saccharomyces cerevisiae RS 322YK (rad 52Y) assessed as DNA damaging activity. Format: functional, organism-based. A digest of the protocol: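 Growth inhibition of the rad 52 mutant strain RS322YK of *Saccharomyces cerevisiae*, measured as a zone of inhibition. Activity is reported as IC₁₂, the concentration giving a 12 mm diameter inhibition zone, in µg/ml. Sterols were also tested against the wild-type RAD⁺ strain.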

For a further assay, the system named is Vero. Kind of assay: Cytotoxicity against african green monkey Vero cells. The class given is cell-based. The following applies: Chlorocebus sabaeus.

In the case of `CC(C)C(=O)CC[C@@H](C)[C@H]1CC[C@H]2[C@@H]3CC=C4C[C@@H](O)CC[C@]4(C)[C@H]3CC[C@]12C`, in the assay with Saccharomyces cerevisiae, the IC12 was above 8000 µg/mL.

`CC(C)[C@@]1(CC[C@@H](C)[C@H]2CC[C@H]3[C@@H]4CC=C5C[C@@H](O)CC[C@]5(C)[C@H]4CC[C@]23C)CO1`: in the assay on Saccharomyces cerevisiae, the IC12 is above 8000 µg/mL.

Regarding `C=C(CC[C@@H](C)[C@H]1CC[C@H]2[C@@H]3CC=C4C[C@@H](O)CC[C@]4(C)[C@H]3CC[C@]12C)C(C)C`, in the assay with Saccharomyces cerevisiae, the IC12 was above 8000 µg/mL.

As usually defined, the IC50 is the concentration at which inhibition is half-maximal. Consider `C=C(CC[C@@H](C)[C@H]1CC[C@H]2[C@@H]3[C@H](O)C=C4C[C@@H](O)CC[C@]4(C)[C@H]3CC[C@]12C)C(C)C`, for which the IC12 with Saccharomyces cerevisiae is 7 µg/mL. The same compound gave an IC50 with Vero of 58 µM.

Regarding `CC(C)C(=O)CC[C@@H](C)[C@H]1CC[C@H]2[C@@H]3[C@H](O)C=C4C[C@@H](O)CC[C@]4(C)[C@H]3CC[C@]12C`, the IC12 with Saccharomyces cerevisiae is 14 µg/mL. Besides, in the assay on Vero, half-maximal inhibition (IC50) required 9.9 µM.

Regarding `CC(C)C(=O)CC[C@@H](C)[C@H]1CC[C@H]2[C@@H]3[C@@H](O)C=C4C[C@@H](O)CC[C@]4(C)[C@H]3CC[C@]12C`, the IC12 with Saccharomyces cerevisiae was above 500 µg/mL. This compound showed a half-inhibitory concentration (IC50) in the assay on Vero of 21 µM.

Turning to `C=C(CC[C@@H](C)[C@H]1CC[C@H]2[C@@H]3[C@@H](O)C=C4C[C@@H](O)CC[C@]4(C)[C@H]3CC[C@]12C)C(C)C`, in the assay with Saccharomyces cerevisiae, the IC12 is above 8000 µg/mL. In the assay with Vero, this compound yielded a 50% inhibitory concentration (IC50) of 31 µM.

For the compound `CC(C)[C@@]1(CC[C@@H](C)[C@H]2CC[C@H]3[C@@H]4[C@@H](O)C=C5C[C@@H](O)CC[C@]5(C)[C@H]4CC[C@]23C)CO1`, the IC12 in the assay with Saccharomyces cerevisiae was above 8000 µg/mL. This compound also showed a 50% inhibitory concentration (IC50) in the assay on Vero of 16 µM.

Consider `CC(C)[C@@]1(CC[C@@H](C)[C@H]2CC[C@H]3[C@@H]4[C@H](O)C=C5C[C@@H](O)CC[C@]5(C)[C@H]4CC[C@]23C)CO1`, for which the IC12 in the assay with Saccharomyces cerevisiae came out at 0.2 µg/mL. The concentration for half-maximal inhibition (IC50) with Vero is above 100 µM.
